For data set [1], the system named is heart function in rats after ischemia/reperfusion injury. The following applies: rat, in vivo.
The target of data set [2] is T1, alpha-B crystalline (Homo sapiens, UniProt P02511).
T1 sequence (P02511 1-175): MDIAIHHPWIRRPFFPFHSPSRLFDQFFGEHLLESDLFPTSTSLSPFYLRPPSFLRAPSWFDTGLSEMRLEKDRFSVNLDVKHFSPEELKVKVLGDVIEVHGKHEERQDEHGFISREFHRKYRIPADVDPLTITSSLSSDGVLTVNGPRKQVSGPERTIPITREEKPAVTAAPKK
Put plainly: Surface Plasmon Resonance assay. Format: binding. The following applies: biotinylated peptide on streptavidin coated chips, Biacore 2000. (In general: SPR reads the build-up and loss of mass on a sensor chip optically.)

Data set [3] relates to heart function in rats after ischemia/reperfusion injury.
Data set [4] deals with ischemic left ventricle. Briefly: Western analysis of post-ischemic cardiac tissue with anti-mCherry antibody. Format: in vivo, mouse. The following applies: versus negative controls. Put shortly: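 Mice had 15 min ischemia then 5 min reperfusion. Recombinant Sumo-mCherry–test peptide (Ni-NTA plus size-exclusion purified; 10 mg/mL PBS stock) was given 1 mg i.v. Controls were unconjugated Sumo-mCherry, linear or scrambled peptide fusions, and PBS. After 5 min circulation, ischemic LV, non-ischemic LV and RV were snap frozen, RIPA-homogenized, sonicated and centrifuged, then blotted with rabbit anti-RFP. Three blinded sets, 5 mice each.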

[5] abbreviates: echocardiography, 24 hours after administration, n=4, mean ± SEM.
The mark [6] stands for this setting: hemodynamic measurement, 24 hours after administration, n=4, mean ± SEM.

Where two headings read alike, the source gives them in different places. Bridge positions count the residues as written; N and C are the ends. Ends that are not written are not given here.

“CSKTALSMC (disulfide 1-9 (inferred)) [scrambled peptide]”: in data set [1], the “% Fractional shortening” value came out at 43.20±3.22%, the Anterior wall thickness was determined as 2.08±0.08 mm, the Cardiac index came out at 20.96±4.48 ml/min per 100 g and the Cardiac output turned out to be 44530 ± 7633 µL/min. Further, in data set [1], the Ejection fraction amounted to 27.89±3.01%, the End-diastolic dimension came to 5.16±0.23 mm, the End-diastolic pressure turned out to be 3.08±0.22 mmHg and the End-diastolic volume was 362.72 ± 14.82 µL. In addition, in data set [1], the End-systolic dimension is 2.93±0.18 mm, the End-systolic pressure is on record as 120.1±3.48 mmHg, the End-systolic volume turned out to be 260.91 ± 10.99 µL and the Heart rate came to 430.75±20.59 beats/min. In data set [1], this substance came in with an LVM/BW of 2.94±0.32, a Left ventricle mass of 646 ± 55.48 g, a Posterior wall thickness of 1.83±0.06 mm and a Stroke volume of 101.81 ± 13.74 µL.

For CSTSMLKAC (disulfide 1-9 (inferred)), in data set [2], the “interaction with alpha-B crystalline” value was “a significant interaction between CSTSMLKAC and alpha-B crystalline was not demonstrated”. The substance further had a Body weight in data set [3] (24 hours after administration, n=4, mean ± SEM) of 260.25 ± 13.14 g. For the same substance, in data set [3] (24 hours after systemic administration, versus scrambled peptide and PBS, n=4 each), the “impairment in LV contractile function” value was “did not induce any significant impairment”. Moreover, in data set [3] (setting [5]), the “% Fractional shortening” value came out at 54.05±6.72%, the Anterior wall thickness was 2.00±0.04 mm, the End-diastolic dimension amounted to 5.33±0.36 mm and the End-systolic dimension was 2.49±0.51 mm. The substance also came in with a Posterior wall thickness in data set [3] (setting [5]) of 1.73±0.10 mm. In data set [3] (setting [6]), this substance came in with a Cardiac index of 19.87±2.54 ml/min per 100 g, a Cardiac output of 51430 ± 6708 µL/min, an Ejection fraction of 28.44±2.09% and an End-diastolic pressure of 3.96±0.67 mmHg. For the same substance, in data set [3] (setting [6]), the End-diastolic volume amounted to 393.56 ± 25.62 µL, the End-systolic pressure turned out to be 119±3.16 mmHg, the End-systolic volume came out at 280.76 ± 15.91 µL and the Stroke volume is 112.82 ± 13.61 µL.

Regarding Sumo-mCherry-CSTSMLKAC, the “homing of the protein to post-ischemic cardiac tissue” value in data set [4] is “clear homing”.
